# Hits are enriched below; roughly 2.7% of the tested compounds scored in any of these assays.
# ARFGAP1 inh: inhibitors of rat ARFGAP1 GAP activity, primary screen, biochemical, fluorescence polarization, GDP tracer; ADP-ribosylation factor GTPase-activating protein 1 (Rattus norvegicus), Q62848; Arfgap1-stimulated ARF1 GTP hydrolysis, GDP FP detection; inhibition, % at 16.5 µM; 360,000 tested, 0.26% active;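 active means inhibition above a per-plate limit, mean inhibition of low control wells plus 3 SD, cut at about 25% in these data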;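 further: 0% = DMSO wells with enzyme and 100% = wells lacking Arfgap1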
#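 Material – truncated rat Arfgap1 GAP domain · Buffer or medium – HEPES-based buffer, pH 7.5 · Reagent – human ARF1(Δ1-17)-GTP substrate · Dosing – 16.5 µM single point, 1.26% DMSO · Schedule – GTP hydrolysis reaction 2 h at 25 °C · Technique – GDP detection by fluorescence polarization · Benchmarks – No-Arfgap1 wells (100%) versus DMSO full-reaction wells (0%) · Repeats – single replicate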
# PAFAH1B2 inh: PAFAH1B2 enzyme inhibitors, primary screen, biochemical, fluorescence polarization, human; recombinant PAFAH1B2, FP-rhodamine activity probe; 340,000 tested, 1.2% active; Platelet-activating factor acetylhydrolase IB subunit alpha2 (Homo sapiens), P68402; AID 492953, 2010; inhibition, % at 3.39 µM;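 active means inhibition above the mean of all tested compounds plus 3 SD, cut at about 24% in these data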;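 further: 0% = enzyme with DMSO and 100% = wells lacking PAFAH1B2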
# PAFAH1B3 inh: PAFAH1B3 enzyme inhibitors, primary screen, biochemical, fluorescence polarization, human; recombinant PAFAH1B3, FP-rhodamine probe; inhibition, % at 3.39 µM; 340,000 tested, 0.28% active; AID 492972, 2010;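 active means inhibition above the screen-wide average of all tested compounds plus 3 SD, cut at about 25% in these data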;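 further: 0% = enzyme with DMSO only and 100% = wells lacking PAFAH1B3 protein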
# Target sequence (Q15102 whole entry, looked up): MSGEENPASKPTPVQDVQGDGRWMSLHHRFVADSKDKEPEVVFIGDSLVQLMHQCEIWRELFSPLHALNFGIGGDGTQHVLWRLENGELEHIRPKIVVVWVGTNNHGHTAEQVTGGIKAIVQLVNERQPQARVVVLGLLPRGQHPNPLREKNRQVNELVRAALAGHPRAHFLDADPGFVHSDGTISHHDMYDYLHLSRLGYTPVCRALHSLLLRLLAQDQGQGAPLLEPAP
# PAFAH2 inh: PAFAH2 enzyme inhibitors, primary screen, biochemical, fluorescence polarization, human. Platelet-activating factor acetylhydrolase 2, cytoplasmic (Homo sapiens), Q99487. 340,000 tested, 0.99% active. recombinant PAFAH2, FP-rhodamine activity probe. inhibition, % at 3.39 µM;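 active means inhibition above the mean over all tested compounds plus 3 SD, cut at about 30% in these data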;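 further: inhibitors block probe labeling of enzyme so polarization drops; 0% = enzyme with DMSO and 100% = wells lacking PAFAH2 protein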
# ASAP1 GAP inh: inhibitors of human ASAP1 ArfGAP activity, primary screen, biochemical, fluorescence polarization; Arf-GAP with SH3 domain, ANK repeat and PH domain-containing protein 1 (Homo sapiens), …; ASAP1-stimulated ARF1 GTP hydrolysis, GDP FP detection; inhibition, % at 16.5 µM; 360,000 tested, 0.19% active; AID 624377, 2012; in the data active means inhibition above about 25%;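 further: 0% = vehicle with enzyme and substrate and 100% = no enzyme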
# pPAFAH FP inh: pPAFAH enzyme inhibitors, primary screen, biochemical, fluorescence polarization, human. recombinant pPAFAH, FP-rhodamine probe fluorescence polarization. Platelet-activating factor acetylhydrolase (Homo sapiens), Q13093. inhibition, % at 3.39 µM. 330,000 tested, 1.5% active;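 active means inhibition above the mean inhibition across the screen plus 3 SD, cut at about 25% in these data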;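 further: inhibitors block binding of the rhodamine activity-based probe so polarization drops; 0% = enzyme with DMSO and 100% = wells lacking pPAFAH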
# Target sequence (Q13093 whole entry, looked up): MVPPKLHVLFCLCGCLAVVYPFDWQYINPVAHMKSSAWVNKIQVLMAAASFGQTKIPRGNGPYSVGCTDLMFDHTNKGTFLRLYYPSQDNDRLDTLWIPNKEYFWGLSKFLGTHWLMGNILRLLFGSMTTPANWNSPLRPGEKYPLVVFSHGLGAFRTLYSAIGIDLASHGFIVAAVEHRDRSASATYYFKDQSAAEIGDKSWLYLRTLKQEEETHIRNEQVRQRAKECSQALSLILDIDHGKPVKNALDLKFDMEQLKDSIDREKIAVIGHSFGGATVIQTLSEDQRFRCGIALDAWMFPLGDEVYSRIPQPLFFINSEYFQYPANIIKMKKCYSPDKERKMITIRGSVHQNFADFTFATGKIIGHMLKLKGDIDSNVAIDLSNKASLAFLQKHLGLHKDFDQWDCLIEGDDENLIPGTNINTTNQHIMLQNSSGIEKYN
# Active calls of the source: *; / = not tested or not shown.
SMILES,ARFGAP1 inh,PAFAH1B2 inh,PAFAH1B3 inh,PAFAH2 inh,ASAP1 GAP inh,pPAFAH FP inh
COc1cc(NC(=O)c2cc3ccccc3cc2O)c(OC)cc1Cl,10,2,8,6,7,9
O=[N+]([O-])c1ccc2c(c1)C(N1CCOCC1)/C(=C/COc1ccc(Cl)cc1Cl)O2 (stereo not given),4,24*,0,9,10,7
CC(C)(C)OC(=O)NCCCC1=CC2=CC(=O)C(C)(OC(=O)C3CCCC3)C(=O)C2=CO1 (stereo not given),/,/,/,/,/,41*
COc1cc(C=O)ccc1OCCSc1ccc(Cl)cc1,-3,56*,1,1,-8,21
O=C(N[C@@H](Cc1cccnc1)C(=O)N1CCC[C@H]1C(=O)NCCc1ccccc1Cl)c1cccs1,2,/,/,/,-3,/
Cc1ccc(CSc2nc3c(c(=O)[nH]2)CCC3)cc1,6,25*,10,2,-16,8
C[C@H](CO)N1C[C@H](C)[C@@H](CN(C)C(=O)Nc2ccc(C(F)(F)F)cc2)Oc2c(NC(=O)Nc3ccc4c(c3)OCO4)cccc2C1=O,3,61*,13,-17,17,8
Cc1c(Cl)cccc1NCC(=O)NN=C1CCCC1,-3,-2,3,3,-5,1
Cc1ccc(CS(=O)(=O)CCC(=O)NCCc2ccccc2)cc1,4,7,1,3,8,25*
CC(C)NC(=O)N(C)C[C@H]1Oc2c(NC(=O)Nc3ccc(C(F)(F)F)cc3)cccc2C(=O)N([C@H](C)CO)C[C@@H]1C,1,1,-5,1,-11,15
CC(C)(C)c1ccc2c(c1)OC(C(=O)N/N=C/c1ccc([N+](=O)[O-])o1)CO2 (stereo not given),4,/,/,/,-3,28*
CC(=O)c1ccc(NC(=S)NN2C(C)CCCC2C)cc1 (stereo not given),-7,-3,-2,-1,17,-1
O=C1N[C@@H](Cc2ccccc2)COC(=O)[C@@H](Cc2ccc(F)cc2)C/C=C\C[C@@H]1CC(=O)N(CCO)Cc1ccccc1,12,41*,-2,1,-4,9
CC(C)C[C@H]1COc2cc(N3CCOCC3)ccc2S(=O)(=O)N1,13,/,/,/,-15,/
Cc1ccc(-n2cnc3c(=O)[nH]cnc32)cc1[N+](=O)[O-],-3,6,1,1,-15,/
O=C(NCC(F)(F)F)c1ccc(S(=O)(=O)N2CCN(C(=O)C3CCCO3)CC2)cc1 (stereo not given),-14,0,2,4,0,2
CN(C(=O)COc1cc(=O)n(C)c2ccccc12)c1cccc(Cl)c1,6,2,6,5,-9,28*
Cc1nnc(NC(=O)CC23CC4CC(CC(C4)C2)C3)s1,4,28*,7,3,7,3
CCOC(=O)COc1ccccc1C(=O)c1cnn(-c2ccccc2)c1,-3,3,4,-3,-6,-10
O=c1[nH]cnc2c1c(-c1ccccc1)cn2-c1cccc(Cl)c1,0,2,9,5,-15,34*
COc1ccccc1NC(=O)COC(=O)C12CC3CC(CC(Br)(C3)C1)C2,-2,30*,16,0,3,3
Cn1c(=O)oc2cc(S(=O)(=O)NCCC(=O)NCCc3ccc(Cl)cc3)ccc21,7,32*,1,-4,12,14
CCOC(=O)c1cc(CC)sc1NC(=O)C1CC(=O)NN1Cc1ccccc1 (stereo not given),2,1,3,-11,2,32*
CCC(C)(C)C1CCC2(CC1)NC(=O)N(CC(=O)NCCOc1ccccc1)C2=O (stereo not given),8,28*,11,10,-2,-6
O=C(CCN1CCN(S(=O)(=O)c2ccc(Br)cc2)CC1)Nc1ccccc1F,5,25*,8,-5,6,5
SMILES,ARFGAP1 inh,PAFAH1B2 inh,PAFAH1B3 inh,PAFAH2 inh,ASAP1 GAP inh,pPAFAH FP inh
CC1=CC(=O)C(Sc2ccc(C)cc2)=CC1=O,24,/,/,/,-7,/
Cc1occc1C(=O)NC(C)C12CC3CC(CC(C3)C1)C2 (stereo not given),-5,22,-3,3,3,0
COC(=O)C(Cc1ccc(O)cc1)NC(=O)c1ccccc1 (stereo not given),6,3,3,-3,-14,7
COC(=O)CCCC1=CC2=CC(=O)C(C)(OC(=O)c3ccco3)C(=O)C2=CO1 (stereo not given),/,/,/,/,/,47*
CC(=O)c1sc(Nc2ccccn2)nc1C,26*,-5,1,-4,6,3
CN1C(=O)/C(=C/c2ccc(-c3ccccc3[N+](=O)[O-])o2)SC1=Nc1ccc(Cl)c(C(=O)O)c1,-4,16,23,31*,6,29*
O=C(CSc1nccn1-c1ccc(Cl)cc1)N1CCCc2ccccc21,3,25*,-5,-2,-12,1
CC1CCCC(C)N1C(=O)CSc1nc(N)c(-c2ccccc2)c(=O)[nH]1 (stereo not given),2,25*,5,0,-5,2
O=C(Oc1ccc(Cl)cc1)N1CCOCC1,-1,1,10,11,9,8
Cc1cc(C)cc(C(=O)OCC(=O)NC(=O)NC2CCCC2)c1,8,1,8,11,-6,3
O=C1C(C2=C(O)c3ccccc3C2=O)=Nc2ccccc21,16,20,55*,53*,39*,26*
Cc1cc(C)c(S(=O)(=O)NCC(=O)NCc2ccco2)c(C)c1,3,0,4,8,-12,5
CC(C)=CCC/C(C)=C/CNC(=O)C[C@H]1C[C@H](C(=O)N(C(C)C)C(C)C)[C@@]2(C)c3[nH]c4ccc(Cl)cc4c3CCN2C1=O,3,3,7,-4,10,2
CC(NC(=O)COC(=O)c1ccc(Br)o1)c1ccccc1 (stereo not given),3,2,10,3,3,/
Cc1ccc(/C=N/NS(=O)(=O)c2ccc([N+](=O)[O-])cc2)o1,6,0,6,0,10,3
CCCCCCc1ccc(N2C[C@H](Cc3ccccc3)[C@@H](CC(=O)Nc3ccccc3)C2=O)cc1,17,-1,-11,7,-8,2
COC(=O)C1=C(C)N(Cc2cccc(C(F)(F)F)c2)C(=NCc2cc(OC)c(OC)c(OC)c2)NC1c1ccccc1 (stereo not given),15,/,/,/,-4,/

# Compound activity: PubChem BioAssay, The Scripps Research Institute Molecular Screening Center
